“Also recorded” adds a separate entry of the source.
How the values were obtained:
[1] = system: HSP70; assay: HSP70 levels in PBMCs by ELISA; assay type: in vivo, human
[2] = rat model; preclinical; cited from earlier work
[3] = Plasma pharmacokinetics of HSP990 after oral dosing; assay type: in vivo, human; details: for AUClast: day 22; for Cmax: steady state
How it was run: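 Oral dosing 30 min after a light breakfast, then a 3-h fast, with meal timing recorded. Plasma was assayed centrally by validated LC-MS/MS and analysed non-compartmentally. Day effect was tested by ANCOVA on log-transformed AUC and Cmax with a linear mixed-effect model.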

[4] = system: advanced solid tumours; assay: FDG-PET metabolic response; assay type: in vivo, human
How it was run: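 FDG-PET was done at screening/baseline, on day 10 of cycle 1 and on day 2 of cycle 3. Maximum SUV was summed across all target lesions (sSUVmax). A reduction of ⩾25% counted as objective metabolic response and an increase of ⩾25% as progression. Any new PET lesion counted as metabolic progression.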

[5] = system: dogs; details: preclinical pharmacology studies, ref Novartis, 2012; cited from earlier work
[6] = system: rats; details: preclinical pharmacology studies, ref Novartis, 2012; cited from earlier work
[7] = system: patients with advanced solid tumours; assay: Safety: adverse events graded by NCI CTCAE version 3.0 in phase I study; assay type: in vivo, human
How it was run: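 Toxicity was graded by NCI CTCAE v3.0 during oral dosing in 28-day cycles. Assessments covered physical and neurological examination, vital signs, weight, performance status, and AEs/SAEs. Haematology, coagulation, biochemistry and urinalysis were done at baseline, on day 1 of every cycle, at the last visit and when clinically indicated. ECGs were done on day 1 of each cycle. ECHO/MUGA was done at baseline, at the end of cycles 2–4, then every other month. Data were summarised descriptively.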

[8] = system: advanced solid tumours; assay: Tumour response according to RECIST version 1.0; assay type: in vivo, human
How it was run: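 Tumours were assessed radiologically at baseline, at the end of every two 28-day cycles and at the end of treatment. Response was classified per RECIST version 1.0. Patients had at least one measurable lesion at entry and received oral capsules once or twice weekly until progression, unacceptable toxicity or withdrawal.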

[9] = system: patients with advanced solid tumours; assay: Dose-limiting toxicities and MTD/RP2D determination; assay type: in vivo, human
How it was run: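 Oral capsules, once or twice weekly, in 28-day cycles under fasting conditions. Cohorts had at least three patients. A DLT was any clinically relevant AE or abnormal laboratory value in the first 28 days. A Bayesian logistic regression model with escalation with overdose control estimated the posterior probability of DLT at each dose level from cycle 1 data. MTD/RP2D was set from the model plus safety review by investigators.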

[10] = all patients (N=64), two patients

## COc1cccc(-c2cc(F)ccc2[C@H]2Cc3nc(N)nc(C)c3C(=O)N2)n1 [HSP990]
[1]; once-weekly administration, 2.5 to 60 mg
  HSP70 induction in PBMCs: tended to increase with dose across the 5 mg weekly to 30 mg weekly dose groups
[1]; twice-weekly administration, 25 mg
  HSP70 induction in PBMCs: greater than that seen in once weekly 30 mg to 60 mg dose levels
[2]
  Distribution in brain tissues: highly distributed in the brain tissues
[3]; 25 mg twice-weekly
  AUClast: 14200 ng·h/mL
  Cmax: 232 ng/mL
[3]; 50 mg once-weekly
  AUClast: 7959 ng/mL
  Cmax: 552 ng/mL
[3]; both dosing schedules
  t1/2: ~20 h
[3]; both dosing schedules, postdose
  Time to peak concentrations: ~3 h
[3]; days 1 and 22 of cycle 1, multiple- or twice-weekly doses
  Drug accumulation: no drug accumulation
[3]; oral
  Apparent clearance: ~6.4 L/h
[3]; oral, apparent
  Volume of distribution: ~200 L
[4]; 5 mg weekly
  Patients with ⩾25% reduction in sSUVmax of target lesions: 1 patient
[4]; 25 mg twice weekly
  Patients with ⩾25% reduction in sSUVmax of target lesions: 3 patients
[4]; 30 mg weekly
  Patients with ⩾25% reduction in sSUVmax of target lesions: 1 patient
[4]; 50 mg weekly
  Patients with ⩾25% reduction in sSUVmax of target lesions: 6 patients
[4]; all patients
  Complete metabolic response: No complete metabolic response
[5]
  Doses at which tremors and ataxia were observed: ≥ 2 mg/kg
[6]
  Effects on CNS: no effects on CNS
[7]; 2.5 mg once weekly
  Total no. of patients who discontinue HSP990 (cause) beyond cycle 1: 0
[7]; 5 mg once weekly
  Total no. of patients who discontinue HSP990 (cause) beyond cycle 1: 0
[7]; 10 mg once weekly
  Total no. of patients who discontinue HSP990 (cause) beyond cycle 1: 0
[7]; 20 mg once weekly
  Total no. of patients who discontinue HSP990 (cause) beyond cycle 1: 1 (digestive disorder)
[7]; 25 mg twice weekly
  Description of grade ⩾3 drug-related AEs beyond cycle 1: Diarrhoea
  Grade ⩾3 drug-related AEs beyond cycle 1: 2
  Total no. of patients who discontinue HSP990 (cause) beyond cycle 1: 0
[7]; 30 mg once weekly
  Total no. of patients who discontinue HSP990 (cause) beyond cycle 1: 0
[7]; 50 mg once weekly
  Grade ⩾3 drug-related AEs beyond cycle 1: 6
[7]; 60 mg once weekly
  Description of grade ⩾3 drug-related AEs beyond cycle 1: Diarrhoea
  Grade ⩾3 drug-related AEs beyond cycle 1: 3
  Total no. of patients who discontinue HSP990 (cause) beyond cycle 1: 2 (diarrhoea)
[7]; all patients (N=64)
  Adverse events requiring dose adjustment or study drug interruption, patients: 30%
  Discontinued treatment for AEs of any causality, patients: 14%
  Drug-related AE that led to study discontinuation, patients: 11%
  Drug-related abdominal pain, patients: 16%
  Drug-related anorexia, patients: 25%
  Drug-related diarrhoea, patients: 73%
  Drug-related dizziness, patients: 19%
  Drug-related insomnia, patients: 25%
  Drug-related nausea, patients: 22%
  Drug-related tremor, patients: 19%
  Drug-related vomiting, patients: 14%
[7]; [10]
  Grade 3 QTc prolongation, drug-related: 3%
  Grade 3 asthenia, drug-related: 3%
  Grade 3 hyponatremia, drug-related: 3%
  Grade 3 increased ALT and/or AST, drug-related: 3%
[7]; all patients, mostly due to AEs
  Dose delays: 22 patients
[7]; during and beyond cycle 1, all patients
  Neurotoxicities leading to study drug discontinuation, patients: 14%
[7]; on study and up to 28 days after the last dose
  Drug-related deaths: No drug-related deaths
[8]; all patients
  Partial or complete responses (RECIST): No objective responses were seen; also recorded: No partial or complete responses were observed
[8]; all patients (N=64)
  Best overall response of stable disease: 25 patients
  Prolonged stable disease (⩾6 months), patients: 11%
  Stable disease as best overall response, patients: 39%
[8]; twice-weekly dosing schedule (7 out of 11 patients)
  Stable disease as best overall response, patients: 64%
[9]; 2.5 mg once weekly, 3 DLT evaluable patients
  Total no. of patients with DLTs: 0
[9]; 5 mg once weekly, 5 DLT evaluable patients
  Total no. of patients with DLTs: 0
[9]; 10 mg once weekly, 7 DLT evaluable patients
  Total no. of patients with DLTs: 0
[9]; 20 mg once weekly, 6 DLT evaluable patients
  Total no. of patients with DLTs: 0
[9]; 30 mg once weekly, 4 DLT evaluable patients
  Total no. of patients with DLTs: 0
[9]; 50 mg once a week, 22 patients
  Number of DLTs encountered: 5 DLTs
[9]; 50 mg once weekly, 22 DLT evaluable patients
  Total no. of patients with DLTs: 4
[9]; all dose levels and schedules
  Patients who experienced DLTs: seven

Reference: publication PMC4333497 (British Journal of Cancer, 2015)
